According to ChEMBL document CHEMBL5150073, “Photocaged DNA-Binding Photosensitizer Enables Photocontrol of Nuclear Entry for Dual-Targeted Photodynamic Therapy” (J Med Chem, 2022):
Calls of active or inactive are those of the source. The calls are words filed in the database; no cut-off is given here.

How the values were obtained:
[1] = tested on: MCF7; test: Photocytotoxicity against human MCF7 cells assessed as reduction in cell viability incubated for 1 hr under dark condition followed by washout and measured after 24 hrs by MTT assay; format: functional
Summary of the method: (§1)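 Cells (MCF7, A549, HeLa) incubated 1 h with compound (BB probes 0–32 μM, Br-DAPI 0–64 μM) and washed once. Light arms: 480 nm (15 min, 2.3 J cm⁻²) with or without UV (5 min, 8.0 J cm⁻²), or UV only; dark controls unilluminated. Cells kept overnight in growth medium, then MTT read 24 h post-treatment. CC50 taken relative to untreated cells. n = 3.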

[2] = tested on: MCF7; test: Induction of ROS production in human MCF7 cells at 2 uM incubated for 1 hr in dark followed by irradiation with 480 nm 2.3 J/cm^2 light for 15 mins with 8 J/cm^2 UV irradiation for 5 mins by DCFH2-DA probe based analysis; format: functional, cell-based; conditions: time 80.0 min
Summary of the method: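 MCF7 cells incubated with compound (2 μM) 1 h in the dark, washed, loaded with 10 μM DCFH2DA for 30 min, washed. DCF green fluorescence imaged after 480 nm illumination (15 min, 2.3 J cm⁻²), then after added 365 nm UV (5 min, 8.0 J cm⁻²). Mean fluorescence intensity quantified.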

[3] = tested on: MCF7; test: Photocytotoxicity against human MCF7 cells assessed as reduction in cell viability incubated for 1 hr followed by washout and irradiation with 480 nm 2.3 J/cm^2 light for 15 mins and measured after 24 hrs by MTT assay; format: functional; conditions: MCF7, light or radiation study; summary of the method: as §1
[4] = Photorelease activity in PBS at pH 7.4 assessed as 3-bromo-2-(4-carbamimidoylphenyl)-1H-indole-6-carboxamidine release by measuring time at when peak observed at 50 uM in presence of CT-DNA illuminated with 3.1 J/cm^2 480 nm illumination for 20 mins by RP-HPLC analysis; format: functional
Summary of the method: (§2)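 Samples at 50 μM in PBS pH 7.4 were either kept 3 h at 37 °C in the dark or illuminated 20 min at 480 nm (450–495 nm filter, 3.1 J cm⁻²). Analysed by RP-HPLC on a C18 analytical column with absorbance at 345 nm; retention times recorded. n = 2 independent samples.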

[5] = Photorelease activity in PBS at pH 7.4 assessed as 3-bromo-2-(4-carbamimidoylphenyl)-1H-indole-6-carboxamidine release by measuring increase in fluorescence intensity at 50 uM in presence of CT-DNA incubated for 3 hrs under dark condition by RP-HPLC analysis; format: functional; summary of the method: as §2
[6] = tested on: Calf thymus DNA; test: Binding affinity to calf thymus DNA assessed as fold change in fluorescence quenching of 3-bromo-2-(4-carbamimidoylphenyl)-1H-indole-6-carboxamidine; format: nucleic-acid assay; conditions: Bos taurus
[7] = Aqueous stability of the compound in PBS at pH 7.4 assessed as hydrolysis of carbamate to release 3-bromo-2-(4-carbamimidoylphenyl)-1H-indole-6-carboxamidine at 0.8 uM incubated for 3 hrs by fluorescence based analysis; format: physicochemical; conditions: buffer, pH 7.4, 3 h
[8] = tested on: MCF7; test: Photocytotoxicity against human MCF7 cells assessed as reduction in cell viability incubated for 1 hr followed by washout and irradiation with 480 nm 2.3 J/cm^2 light for 15 mins with 8 J/cm^2 UV irradiation for 5 mins and measured after 24 hrs by MTT assay; format: functional; conditions: MCF7, light or radiation study; summary of the method: as §1
[9] = (§3) Stability of compound in human MCF7 cells assessed as esterase-mediated 3-bromo-2-(4-carbamimidoylphenyl)-1H-indole-6-carboxamidine release by measuring cyan fluorescence at 2 uM incubated for 1 hr followed by compound washout and further incubated for 1 hr on heated microscopic stage by DAPI filter based fluorescence analysis; format: ADME, cell-based; conditions: mcf7, 1 h
Summary of the method: (§4)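 Cells incubated with compound (2 μM) for 1 h, washed once with PBS, then kept a further 1 h in the dark on a heated microscope stage. Nuclear cyan fluorescence imaged with the DAPI filter set at 0 h and 2 h time points.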

[10] = Photorelease activity in PBS at pH 7.4 assessed as wintergreen release at 50 uM in presence of CT-DNA illuminated with 3.1 J/cm^2 480 nm illumination for 20 mins by RP-HPLC analysis; format: functional; summary of the method: as §2
[11] = tested on: MCF7; test: Photorelease activity in human MCF7 cells assessed as 3-bromo-2-(4-carbamimidoylphenyl)-1H-indole-6-carboxamidine release by measuring bright cyan fluorescence in nucleus at 3 uM incubated for 1 hr followed by illumination with 1.6 J/cm^2 for 10 mins by DAPI filter based analysis; format: ADME, cell-based; conditions: mcf7, 1.167 h, time 70 min
Summary of the method: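 MCF7 cells given compound (3 μM) for 1 h, washed once with PBS, imaged. DAPI filter set (ex 350–405, em 415–470 nm) used for Br-DAPI cyan signal; EGFP filter set (ex 450–495, em 500–550 nm) used for WinterGreen green signal. Cells imaged dark, then after 480 nm illumination (10 min, 1.6 J cm⁻²).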

[12] = Photorelease ability in PBS at pH 7.4 assessed as 3-bromo-2-(4-carbamimidoylphenyl)-1H-indole-6-carboxamidine release by measuring change in emission spectra at 1 uM incubated in presence of CT-DNA and irradiated with 3.1 J/cm^2 mercury lamp light for 20 mins; format: functional
[13] = as §3, with “A549” for “MCF7”; format: ADME, cell-based; conditions: a549, 1 h; summary of the method: as §4
[14] = as §3, with “HeLa” for “MCF7”; format: ADME, cell-based; summary of the method: as §4
[15] = tested on: Calf thymus DNA; test: Binding affinity to calf thymus DNA assessed as dissociation constant by fluorescence based analysis; format: nucleic-acid assay, Bos taurus
Summary of the method: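 Fluorescence titration: compound at 20 μM in PBS pH 7.4, calf thymus DNA added in 10 μM steps until emission plateaued (~60 μM). Excitation 345 nm, emission 350–650 nm. KD obtained by fitting a one-site total saturation binding model (nonspecific binding proportional to ligand). Triplicate independent samples.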

[16] = Induction of ROS production in PBS at pH 7.4 at 1 uM irradiated with 480 nm 2.3 J/cm^2 light for 15 mins with 2-photon irradiation by DCFH2-DA probe based analysis; format: functional
[17] = Drug uptake in human MCF7 cells cultured as […] spheroids assessed as increase in green fluorescence in nuclear background at 10 uM incubated overnight under dark condition by DAPI filter based fluorescence analysis; format: ADME, cell-based; conditions: mcf7, 10 µM
[18] = Drug localization in nucleus of human MCF7 cells assessed as increase in cyan fluorescence at 3 uM incubated for 1 hr by DAPI filter based analysis; format: ADME, subcellular; conditions: mcf7, 1 h
[19] = tested on: MCF7; test: Photocytotoxicity against human MCF7 cells assessed as reduction in cell viability incubated for 1 hr followed by washout and irradiation with 8 J/cm^2 UV irradiation for 5 mins and measured after 24 hrs by MTT assay
[20] = tested on: MCF7; test: Photocytotoxicity against human MCF7 cells assessed as reduction in cell viability incubated for 1 hr followed by washout and irradiation with 8 J/cm^2 UV irradiation for 5 mins and measured after 24 hrs by MTT assay; format: functional; conditions: MCF7, light or radiation study; summary of the method: as §1
[21] = tested on: MCF7; test: Induction of DNA damage in human MCF7 cells assessed as double strand breaks by measuring pink foci formation in nucleus at 3 uM incubated for 2 hrs followed by irradiation with 8 J/cm^2 UV irradiation for 5 mins by gammaH2A.X antibody/Alexa 488/DAPI staining based fluorescence analysis; format: functional, cell-based
Summary of the method: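 MCF7 cells treated with compound at 3 μM, then illuminated with 480 nm (15 min, 2.3 J cm⁻²) plus UV (5 min, 8.0 J cm⁻²), or with UV alone. Left 2 h, fixed, stained with Alexa 488-tagged γH2AX antibody and DAPI counterstain. Nuclear foci imaged.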

[22] = Drug localization in nucleus of human MCF7 cells assessed as increase in cyan fluorescence of 3-bromo-2-(4-carbamimidoylphenyl)-1H-indole-6-carboxamidine excitation at 3 uM incubated for 1 hr in dark by DAPI filter based analysis; format: ADME, subcellular; conditions: mcf7, 1 h

CC1=CC(C)=[N+]2C1=C(COC(=O)/N=C(\N)c1ccc(-c3[nH]c4cc(C(=N)N)ccc4c3Br)cc1)c1c(C)cc(C)n1[B-]2(C)C
CC50 [1]: > 16 µM | Activity [2]: Active | CC50 [3]: 5.8 µM | TIME [4]: 0.533 h | Drug metabolism [5]: Metabolite not detected | fold change (FC) [6]: 4 | Stability [7]: Stable | CC50 [8]: 0.6 µM | Stability [9]: Stable | Drug metabolism [10]: Metabolite not detected | Drug metabolism [11]: Metabolite_Detected | Drug metabolism [12]: Metabolite detected | Stability [13]: Stable | Stability [14]: Stable | Kd [15]: 10 µM | Activity [16]: Active

N=C(N)c1ccc(-c2[nH]c3cc(C(=N)N)ccc3c2Br)cc1
CC50 [1]: > 64 µM | Drug uptake [17]: Active | Drug uptake [18]: Active | Activity [19]: Active | Kd [15]: 19 µM | CC50 [20]: 7.6 µM | Activity [21]: Active

COC(=O)/N=C(/N)c1ccc2c(Br)c(-c3ccc(C(=N)N)cc3)[nH]c2c1
fold change (FC) [6]: 4 | Drug uptake [22]: Active
